Reference: ChEMBL document CHEMBL1123566, “Synthesis and cardiac electrophysiological activity of 2- and 3-[(substituted phenyl)alkyl]quinuclidines. Structure-activity relationships” (1987)
Where “and” joins values, the source holds several entries; their conditions need not be identical. Equal values may be shown once.

Columns and labels:
Canis familiaris [1] = test: Mean arterial blood pressure was determined by intraduodenal administration of two dosages of 3 mg/kg of (low dose) compound in anesthetized dogs. Value was reported for experiment 1; type: functional, Canis lupus familiaris
Procedure, shortened: (§1)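 Anesthetized dogs received two intraduodenal doses, the second cumulative (low dose/high dose). Left ventricular FRP and CT were measured 15, 30 and 45 min after dosing. Heart rate and mean blood pressure were taken during nonpacing intervals. Values are percent change from control. The vehicle was 5% dextrose in water/tragacanth. Activity was defined as ≥12% prolongation of FRP or CT.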

Canis familiaris [2] = test: Mean arterial blood pressure was determined by intraduodenal administration of two dosages of 3 mg/kg of (high dose) compound in anesthetized dogs. Value was reported for experiment 3; type: functional, Canis lupus familiaris
Procedure, shortened: (§2)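 Anesthetized dogs, usually given two intraduodenal doses, with the second dose cumulative (low/high). Left ventricular FRP and CT were determined at 15, 30 and 45 min after dosing. HR and BP were measured during nonpacing intervals. Values are % change from control at low/high dose, for individual animals. The vehicle-stability set used 5% dextrose in water/tragacanth (n = 8).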

Canis familiaris [3] = species on record: Canis familiaris; test: In vitro electrophysiological evaluation in canine cardiac ventricular muscle reported as % change for conduction time(CT) at 0.1-100 uM concentration range; type: functional, Canis lupus familiaris, Muscle tissue
Procedure, shortened: (§3)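 Canine right ventricular/papillary muscle strips in oxygenated Tyrode's, extracellular extra-stimulus conduction-interval method. FRP and CT are read from conduction-interval curves before and during rising concentrations. Compound is a 10 mM aqueous stock diluted into Tyrode's. Each strip is used once as its own control. Readouts are percent change from control at 10 μM, plus the maximum change with its concentration.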

Canis familiaris [4] = test: Mean arterial blood pressure was determined by intraduodenal administration of two dosages of 1 mg/kg of (low dose) compound in anesthetized dogs. Value was reported for experiment 2; type: functional, Canis lupus familiaris; procedure, shortened: as §2
Canis familiaris [5] = species on record: Canis familiaris; test: In vitro electrophysiological evaluation in canine cardiac Purkinje fibres reported as maximum percent change Vmax concentration range of 1-100 uM; type: functional; conditions: Canis lupus familiaris; Purkinje fiber
Procedure, shortened: (§4)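 Canine cardiac Purkinje fibers, intracellular recording, paced at a basic cycle length of 1 s. APD95 and Vmax are recorded together across cumulative concentrations. Compound is a 10 mM aqueous stock diluted into Tyrode's solution. Each fiber is used once as its own control. Readouts are percent change from control at 10 μM, and the maximum change with the concentration where it occurred.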

Canis familiaris [6] = species on record: Canis familiaris; test: In vitro electrophysiological activity in canine cardiac Purkinje fibres given as maximum % change for action potential duration at 0.01-100 uM concentration; type: functional, Canis lupus familiaris, Purkinje fiber; procedure, shortened: as §4
Canis familiaris [7] = species on record: Canis familiaris; test: In vitro electrophysiological activity in canine cardiac Purkinje fibres given as maximum % change for action potential duration at 0.1-10 uM concentration; type: functional, Canis lupus familiaris, Purkinje fiber
Procedure, shortened: (§5)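 Canine cardiac Purkinje fibres, intracellular recording at 1 s basic cycle length, over cumulative concentration ranges. Compound 10 mM stock in deionized water diluted into Tyrode's. Each fibre used once as its own control. Value is the maximum % change from control in APD at 95% repolarization, with the concentration where it occurred; both values given if a biphasic response (>20% reversal) occurred.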

Canis familiaris [8] = test: Heart rate was determined by intraduodenal administration of two dosages of 1 mg/kg of (low dose) compound in anesthetized dogs. Value was reported for experiment 2; type: functional, Canis lupus familiaris
Procedure, shortened: (§6)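 Anesthetized dogs given the compound intraduodenally, generally as two doses with the second a cumulative total (low/high). FRP and CT measured at 15, 30 and 45 min after dosing. HR and BP taken during nonpacing intervals. Values are percent change from control per animal. Activity criterion is FRP or CT prolonged ≥12%. Vehicle: 5% dextrose in water/tragacanth.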

Canis familiaris [9] = species on record: Canis familiaris; test: In vitro electrophysiological evaluation in canine cardiac Purkinje fibres reported as % change for action potential duration at 0.1-100 uM concentration range; type: functional, Canis lupus familiaris, Purkinje fiber
Procedure, shortened: (§7)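 Canine cardiac Purkinje fibres, intracellular microelectrode recording, paced at a basic cycle length of 1 s. APD95 and Vmax read simultaneously. Compound: 10 mM stock in deionized water, diluted into Tyrode's solution, tested over the stated concentration range. Each fibre used once as its own control. Result is % change from control, given at 10 µM or as the maximum with its concentration. M = <10% decrease or an increase in Vmax.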

Canis familiaris [10] = test: Left ventricular refractory period was determined by intraduodenal administration of two dosages of 3 mg/kg of (high dose) compound in anesthetized dogs. Value was reported for experiment 3; type: functional, Canis lupus familiaris, Cardiac ventricle; procedure, shortened: as §2
Canis familiaris [11] = test: Conduction time was determined by intraduodenal administration of two dosages of 3 mg/kg (low dose) of compound in anesthetized dogs. Value was reported for experiment 1; type: functional, Canis lupus familiaris
Procedure, shortened: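 Anesthetized dogs; compound given intraduodenally, generally as two doses, the second a cumulative (high) dose. LV functional refractory period and conduction time measured 15, 30 and 45 min after dosing; heart rate and blood pressure measured during nonpacing intervals. Values are % change from control, given per individual animal. Active if FRP or CT prolonged by ≥12%.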

Canis familiaris [12] = species on record: Canis familiaris; test: In vitro electrophysiological evaluation in canine cardiac Purkinje fibres reported as percent change Vmax concentration range of 0.1-100 uM; Minimal (<IO%increase or a decrease in CT); type: functional; conditions: Canis lupus familiaris; Purkinje fiber; procedure, shortened: as §7
Canis familiaris [13] = species on record: Canis familiaris; test: In vitro electrophysiological evaluation in canine cardiac ventricular muscle reported as maximum % change for functional refractory period (FRP) at 0.1-100 uM concentration range; set-up: species or system Canis lupus familiaris, Muscle tissue
Canis familiaris [14] = test: Heart rate was determined by intraduodenal administration of two dosages of 3 mg/kg of (high dose) compound in anesthetized dogs. Value was reported for experiment 2; type: functional, Canis lupus familiaris; procedure, shortened: as §6
Canis familiaris [15] = species on record: Canis familiaris; test: In vitro electrophysiological evaluation in canine cardiac Purkinje fibres reported as % change for action potential duration at 0.01-100 uM concentration range; type: functional, Canis lupus familiaris, Purkinje fiber; procedure, shortened: as §4
Canis familiaris [16] = species on record: Canis familiaris; test: In vitro electrophysiological evaluation in canine cardiac ventricular muscle reported as maximum % change for conduction time(CT) at 0.1-10 uM concentration range; Minimal (<IO%increase or a decrease in CT); type: functional, Canis lupus familiaris, Muscle tissue; procedure, shortened: as §3
Canis familiaris [17] = species on record: Canis familiaris; test: In vitro electrophysiological evaluation in canine cardiac ventricular muscle reported as % change for conduction time(CT) at 0.1-100 uM concentration range; Minimal (<IO%increase or a decrease in CT); type: functional, Canis lupus familiaris, Muscle tissue
Canis familiaris [18] = species on record: Canis familiaris; test: In vitro electrophysiological activity in canine cardiac Purkinje fibres given as maximum % change for action potential duration at 0.1-100 uM concentration; type: functional, Canis lupus familiaris, Purkinje fiber; procedure, shortened: as §5
Canis familiaris [19] = test: Left ventricular refractory period was determined by intraduodenal administration of two dosages of 3 mg/kg of (high dose) compound in anesthetized dogs. Value was reported for experiment 2; type: functional, Canis lupus familiaris, Cardiac ventricle; procedure, shortened: as §2
Canis familiaris [20] = species on record: Canis familiaris; test: In vitro electrophysiological evaluation in canine cardiac ventricular muscle reported as % change for the functional refractory period (FRP) concentration range of 0.1-100 uM; set-up: species or system Canis lupus familiaris, Muscle tissue; procedure, shortened: as §3
Canis familiaris [21] = test: Heart rate was determined by intraduodenal administration of two dosages of 10 mg/kg of (high dose) compound in anesthetized dogs. Value was reported for experiment 3; type: functional, Canis lupus familiaris; procedure, shortened: as §6
Canis familiaris [22] = species on record: Canis familiaris; test: In vitro electrophysiological evaluation in canine cardiac Purkinje fibres reported as % change for action potential duration at 1-100 uM concentration range; type: functional, Canis lupus familiaris, Purkinje fiber; procedure, shortened: as §4
Canis familiaris [23] = test: Left ventricular refractory period was determined by intraduodenal administration of two dosages of 10 mg/kg of (high dose) compound in anesthetized dogs. Value was reported for experiment 1; type: functional, Canis lupus familiaris, Cardiac ventricle; procedure, shortened: as §1
Canis familiaris [24] = species on record: Canis familiaris; test: In vitro electrophysiological evaluation in canine cardiac ventricular muscle reported as maximum % change for conduction time(CT) at 0.1-100 uM concentration range; Minimal (<IO%increase or a decrease in CT); type: functional, Canis lupus familiaris, Muscle tissue
Procedure, shortened: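 Canine right ventricle and papillary muscle strips in oxygenated Tyrode's solution, fitted with stimulating and recording electrodes. The extra-stimulus conduction-interval method was adapted for in vitro use. FRP and CT were read from a conduction-interval curve before and after various compound concentrations, and expressed as percent change from control. Compounds were taken from 10 mM deionized-water stock into Tyrode's. Each strip was used once as its own control.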

CCCCCCC[N+](CC)(CC)CCCCc1ccc(Cl)cc1.O=P([O-])(O)O [CLOFILIUM PHOSPHATE] gave a Mean blood pressure (Canis familiaris [1]) of -7%, a Mean blood pressure (Canis familiaris [2]) of 0% and a CT (Canis familiaris [3]) of 11%. The Mean blood pressure (Canis familiaris [4]) was -2%, the Vmax (Canis familiaris [5]) was -69% and -65% and the APD95 (Canis familiaris [6]) was 27% and 55%. For the same compound, the APD95 (Canis familiaris [7]) was 52%, the HR (Canis familiaris [8]) was -2% and the APD95 (Canis familiaris [9]) was 48% and 46%. For the same compound, the “LV FRP” value (Canis familiaris [10]) was 4%, the CT (Canis familiaris [11]) was -4% and the Vmax (Canis familiaris [12]) was under 10%. For the same compound, the FRP (Canis familiaris [13]) was -3% and 14% and 7%, the HR (Canis familiaris [14]) was -6% and the APD95 (Canis familiaris [15]) was 27% and 55%. The CT (Canis familiaris [16]) was under 10%, the CT (Canis familiaris [17]) was under 10% and the APD95 (Canis familiaris [18]) was 52% and 46%. For the same compound, the “LV FRP” value (Canis familiaris [19]) was 2%, the “FRP at 10microM” value (Canis familiaris [20]) was -3% and the HR (Canis familiaris [21]) was -11%. For the same compound, the APD95 (Canis familiaris [22]) was 49% and 18%, the “LV FRP” value (Canis familiaris [23]) was 22% and the CT (Canis familiaris [24]) was under 10%.
